EWS-Fli block: blocks EWS/Fli oncoprotein-driven transcription; A673 NR0B1-luciferase reporter, viability-normalised; inhibition, % at 12.6 µM; 350,000 tested, 0.67% active; AID 651661;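 active = mean inhibition of at least 50% after viability correction, with every replicate also passing that limit; inconclusive = mean reaches 50% but only one of two replicates passes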;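 note: firefly luciferase signal divided by Alamar Blue viability fluorescence both relative to DMSO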
FGF22 binding: shifts melting point of recombinant human FGF22; recombinant FGF22 thermal shift, SYPRO orange fluorescence; percent of sucrose octasulfate shift, DMSO zero; AID 651658; Q9HCT0; 340,000 tested, 1.5% active; activity (Tm shift, normalised), % at 9.99 µM;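 active = mean Tm shift, scaled 0 neutral to 100 positive control, at about 1.3% or above, every replicate too, limit read from the data; inconclusive = no clear call, values can overlap the other calls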
Target sequence (Q9HCT0 whole entry, looked up): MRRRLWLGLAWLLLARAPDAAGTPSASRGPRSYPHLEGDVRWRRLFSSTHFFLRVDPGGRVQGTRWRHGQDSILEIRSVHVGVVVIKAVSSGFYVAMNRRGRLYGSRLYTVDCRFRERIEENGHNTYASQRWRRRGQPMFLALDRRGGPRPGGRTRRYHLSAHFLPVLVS
FN deposit inh: fibronectin deposition inhibition. AH1F fibroblasts, Alexa488-fibronectin deposition fluorescence, overnight. inhibition, % at 12.6 µM. 350,000 tested, 0.086% active. AID 743247;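 active = mean inhibition across replicates of 30% or more, regardless of how many single replicates reach that level; inconclusive = mean under 30% yet at least half of replicates reach 30%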
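Schedule: 1 h cell adhesion before compound, then overnight fibronectin incubation; test system: AH1F fibroblast monolayer depositing Alexa488-labelled fibronectin into matrix; quantity: 10000 AH1F cells per well; probe or stimulus: fluorescent fibronectin at 24 nM final; signal: fluorescence, ex 485 nm, em 525 nm; evaluation: percent inhibition as loss of matrix-bound fibronectin fluorescence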
PAX8 inh HTS: PAX8 transcriptional activity inhibition | RMG-I TPO-luciferase reporter, SteadyGlo, 24 h | inhibition, % at 12.6 µM | 360,000 tested, 1.2% active | AID 652154;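 active = mean replicate inhibition at least 60% with every replicate also reaching 60%; inconclusive = only one of the two criteria is met; inactive = mean below 60% and not all replicates reaching 60%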;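 note: luciferase light reporting Pax8 driven TPO promoter activity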
PGC1a acetyl inh: lowers PGC1a acetylation signal in U2OS cells | AlphaScreen anti-acetyl-lysine; with virally co-expressed GCN5 acetyltransferase | inhibition, % at 15.6 µM | 350,000 tested, 0.17% active | AID 651687;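 active = every replicate shows inhibition of at least 40%; inconclusive = mean inhibition at least 40% but some replicate below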
HIV Env fusion: HIV envelope-mediated fusion inhibition; inhibition, % at 12.3 µM; HeLa-JRFL Env/CEM21 cell fusion, luciferase; 360,000 tested, 1.1% active;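 active = mean replicate inhibition score of at least 50 and every replicate individually at or above 50; inconclusive = only one of the two criteria met; inactive = mean below 50 and not all replicates reaching 50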
Large screens that a line does not name were inactive. Shown are actives, neighbours in structure and some others; about 3.1% of the full set was active somewhere.

COc1ccc(-n2nc3cc(C)c(NC(C)=O)cc3n2)cc1	EWS-Fli block 50.6 (no result: PGC1a acetyl inh)
C[C@@H]1CN([C@@H](C)CO)C(=O)c2cc(-c3ccccc3)cnc2O[C@@H]1CN(C)C(=O)c1ccccc1F	none (no result: FN deposit inh)
CCN(CC)CCNC(=O)c1cc(-c2cccnc2)nc2ccc(S(=O)(=O)N3CCC(C)CC3)cc12	EWS-Fli block 63.1 (no result: PGC1a acetyl inh)
COc1ccc(C[C@H]2CCc3cnnn3COC[C@@H](C(C)C)NC2=O)cc1	none (no result: PGC1a acetyl inh)
CC=Cc1ccc2n(c1=O)C[C@H]1[C@H](CO)[C@@H](C(=O)NCC(F)(F)F)N(CC3CC3)[C@@H]21 (mixture of isomers)	none (no result: FN deposit inh, PGC1a acetyl inh, HIV Env fusion)
Cc1ccsc1-c1nc(CN2CCN(C)C(=O)[C@@H]2C)c(C)o1	none
O=c1[nH]c2ccccc2nc1/C=C/c1ccccc1	none
O=C(Nc1ccccc1)N1CCCCN2[C@H](C1)[C@@H](c1ccc(C3=CCCCC3)cc1)[C@@H]2CO	none (no result: FN deposit inh, HIV Env fusion)
Cc1ccc(NC(=S)Nc2ccc(F)cc2)c(C)c1	FGF22 binding 43.9 (no result: PGC1a acetyl inh)
CCCc1nn2c(-c3ccccc3)nnc2o1	FGF22 binding 43
O=C(Nc1cccc(Cl)c1)Nc1cccc(C(=O)O)c1	EWS-Fli block 55 (no result: FGF22 binding)
Cc1ccc(-c2[nH]c3ccccc3c2SCCNC(=O)c2ccc(S(=O)(=O)N3CCOCC3)cc2)cc1	PAX8 inh HTS 61.6 (no result: PGC1a acetyl inh)
COCC#Cc1cnc2c(c1)C(=O)N([C@H](C)CO)C[C@H](C)[C@H](CN(C)C(=O)Cc1ccncc1)O2	none (no result: PAX8 inh HTS)
Cc1noc(C)c1S(=O)(=O)Nc1ccc2c(c1)C(=O)N([C@@H](C)CO)C[C@H](C)[C@H](CN(C)Cc1ccc(Cl)c(Cl)c1)O2	none (no result: FN deposit inh, PAX8 inh HTS)
O=C(CC1CC1)N[C@@H]1CC[C@@H](CCNS(=O)(=O)c2ccc(Cl)cc2)O[C@@H]1CO	PGC1a acetyl inh 56
Cc1cccc(CN2CCc3c([nH]c4ccccc34)C2CC(C)C)n1 (centres undefined)	none
O=C(NNC(=O)C12CC3CC(CC(C3)C1)C2)c1ccccc1F	PAX8 inh HTS 81
O=C(C[C@H]1CC[C@@H](NC(=O)Nc2cc(F)ccc2F)[C@H](CO)O1)NCc1ccncn1	none
CO[C@H]1CN(C)C(=O)c2cc(NC(C)=O)ccc2OC[C@@H](C)N(C(=O)CN2CCOCC2)C[C@H]1C	FN deposit inh 30.6 (no result: PAX8 inh HTS)
CS(=O)(=O)N1CC(=O)N2[C@H](C1)[C@@H](c1ccc(C#CCc3ccccc3)cc1)[C@@H]2CO	none (no result: FN deposit inh, HIV Env fusion)
CCN(CC)CCNC(=O)c1ccc2c(c1NCCO)C(=O)c1ccccc1C2=O	PAX8 inh HTS 69.0, PGC1a acetyl inh 91.6
O=C1OC(CN2CCOCC2)CN1N=Cc1ccc([N+](=O)[O-])o1 (centres undefined)	none
COc1ccc(CCN2C(=S)NC3CC2(C)Oc2ccc([N+](=O)[O-])cc23)cc1OC (centres undefined)	HIV Env fusion 59 (no result: EWS-Fli block, FGF22 binding, PAX8 inh HTS)
CNC[C@H]1OCCCC[C@@H](C)Oc2ccc(NC(=O)CCCN(C)C)cc2C(=O)N([C@H](C)CO)C[C@@H]1C	none (no result: FN deposit inh)
CC(NC(=O)C12CC3CC(CC(C3)C1)C2)C(=O)NN=Cc1ccc([N+](=O)[O-])o1 (centres undefined)	none
C[C@@H]1CCCCO[C@H](CN(C)S(C)(=O)=O)[C@H](C)CN([C@@H](C)CO)C(=O)c2cc(NS(C)(=O)=O)ccc2O1	none (no result: FN deposit inh)
CNC[C@@H]1Oc2c(NC(=O)NC(C)C)cccc2C(=O)N([C@@H](C)CO)C[C@@H]1C	none (no result: EWS-Fli block, FN deposit inh)
COCCOC(=O)N1C(=O)[C@@]2(c3ccccc31)[C@H](c1ccccc1OCCO)N1[C@H](c3ccccc3)[C@H](c3ccccc3)OC(=O)[C@H]1[C@@H]2C(N)=O	FGF22 binding 24.0 (no result: FN deposit inh, PGC1a acetyl inh)
CCN(CC(=O)Nc1c(F)cccc1F)C(=O)c1cc(S(=O)(=O)N2CCOCC2)ccc1N1CCCC1	PAX8 inh HTS 72.4
COc1ccc(-c2noc(CN(C)CCC3CCCCO3)n2)cc1 (centres undefined)	none (no result: FN deposit inh)
Cc1ccccc1OCCc1c(C)[nH]c(=S)[nH]c1=O	EWS-Fli block 54.9 (no result: PGC1a acetyl inh)
COc1ccc([C@@H]2[C@@H]3C(=O)N(C(C)(C)C)C(=O)[C@@H]3[C@]3(CC(C)C)C(=O)N(c4cccc(F)c4)C(=O)N23)cc1	HIV Env fusion 99.0 (no result: PGC1a acetyl inh)

High-throughput results as filed in PubChem.
